Consider nine molecules from ChEMBL document CHEMBL5244263, “Studies on fragment-based design of allosteric inhibitors of human factor XIa” (Bioorg Med Chem, 2020).

Calls of active or inactive are those of the source. The rule behind the calls is not given here.

In assay [1] the target is Prothrombin (Homo sapiens) (UniProt P00734). Kind of assay: Inhibition of human thrombin at 500 uM by chromogenic substrate hydrolysis assay.
For assay [2], the species on record is Homo sapiens. The assay is described as follows: Selectivity for inhibition of human FXIa over human thrombin.
The species entered for assay [3] is Homo sapiens. The assay is described as follows: Selectivity for inhibition of human FXIa over human FXa.
The target of assay [4] is T1, Coagulation factor XI (Homo sapiens, UniProt P03951). The assay is described as follows: Inhibition of human FXIa using S-2366 as chromogenic substrate preincubated with enzyme for 10 mins followed by substrate addition by spectrophotometric analysis relative to control. Details: concentration or dose not given beside the values. In short, it runs like this:
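hFXIa (0.765 nM final) preincubated with inhibitor or reference solution for 10 min at 37 °C in pH 7.4 buffer (50 mM Tris-HCl, 150 mM NaCl, 0.1% PEG8000, 0.02% Tween80). S-2366 (345 μM final) then added, and residual activity read on a microplate reader.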

Assay [5] has as its target Coagulation factor X (Homo sapiens) (UniProt P00742). Kind of assay: Inhibition of human FXa using methoxycarbonyl-D-cyclohexylglycyl-Gly-Arg-p-nitroanilide as substrate at 500 uM by chromogenic substrate hydrolysis assay.
The species named for assay [6] is Homo sapiens. The assay is described as follows: Selectivity for inhibition of human FXIa over human FIXa.
For assay [7], the target named is Plasma kallikrein (Homo sapiens) (UniProt P03952). The assay is described as follows: Inhibition of Kallikrein in human plasma at 500 uM by chromogenic substrate hydrolysis assay. The format is cell-free.
Assay [8] addresses T1, Coagulation factor XI. The assay is described as follows: Inhibition of human FXIa using S-2366 as chromogenic substrate preincubated with enzyme for 10 mins followed by substrate addition by spectrophotometric analysis.
The species entered for assay [9] is Homo sapiens. The assay is described as follows: Selectivity for inhibition of human FXIa over FVIIa (unknown origin).
A short description of assay [10]: Selectivity for inhibition of human FXIa over bovine alpha-chymotrypsin.
Assay [11] concerns the target T2, Coagulation factor VII (Homo sapiens) (UniProt P08709).
T2 sequence (whole entry): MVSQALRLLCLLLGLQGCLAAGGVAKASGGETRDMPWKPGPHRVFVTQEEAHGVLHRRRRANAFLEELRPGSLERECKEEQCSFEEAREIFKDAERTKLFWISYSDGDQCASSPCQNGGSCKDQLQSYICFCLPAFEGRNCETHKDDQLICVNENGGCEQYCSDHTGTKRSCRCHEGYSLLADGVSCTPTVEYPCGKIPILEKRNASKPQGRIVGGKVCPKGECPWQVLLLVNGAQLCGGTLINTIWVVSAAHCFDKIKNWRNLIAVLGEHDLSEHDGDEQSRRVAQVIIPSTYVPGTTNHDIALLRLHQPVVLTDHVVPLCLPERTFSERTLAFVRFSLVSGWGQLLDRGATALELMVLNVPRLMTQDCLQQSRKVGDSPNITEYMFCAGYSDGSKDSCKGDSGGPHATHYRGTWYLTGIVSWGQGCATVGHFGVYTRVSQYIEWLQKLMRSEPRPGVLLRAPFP
The assay is described as follows: Inhibition of FVIIa (unknown origin) at 500 uM by chromogenic substrate hydrolysis assay.

In assay [12] the target is Chymotrypsinogen A (Bos taurus) (UniProt P00766). The assay is described as follows: Inhibition of bovine alpha-chymotrypsin at 500 uM by chromogenic substrate hydrolysis assay.
A further assay is filed under the species Bos taurus. Kind of assay: Inhibition of bovine trypsin using S-2222 as chromogenic substrate at 500 uM by chromogenic substrate hydrolysis assay.
In assay [13] the target is Coagulation factor IX (Homo sapiens) (UniProt P00740). The assay is described as follows: Inhibition of human FIXa at 500 uM by chromogenic substrate hydrolysis assay.
A short description of assay [14]: Selectivity for inhibition of human FXIa over bovine trypsin.
The species entered for assay [15] is Homo sapiens. Kind of assay: Selectivity for inhibition of human FXIa over Kallikrein in human plasma. The format is cell-free.

Chain of Coagulation factor IX (Homo sapiens) (P00740 47-191 limits assumed): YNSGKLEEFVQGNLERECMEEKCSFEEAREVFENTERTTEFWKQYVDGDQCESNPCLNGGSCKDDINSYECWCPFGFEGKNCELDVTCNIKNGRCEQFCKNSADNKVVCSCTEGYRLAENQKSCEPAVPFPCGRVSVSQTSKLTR
Chain of Coagulation factor IX (Homo sapiens) (P00740 227-461 limits assumed): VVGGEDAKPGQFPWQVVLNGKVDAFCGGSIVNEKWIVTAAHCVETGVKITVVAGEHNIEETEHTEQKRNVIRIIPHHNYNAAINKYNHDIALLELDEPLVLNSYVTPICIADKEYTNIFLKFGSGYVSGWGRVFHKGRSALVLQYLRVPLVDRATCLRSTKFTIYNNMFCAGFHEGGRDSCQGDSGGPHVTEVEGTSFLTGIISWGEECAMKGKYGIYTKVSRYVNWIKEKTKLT
T1 sequence (P03951 19-387 limits assumed): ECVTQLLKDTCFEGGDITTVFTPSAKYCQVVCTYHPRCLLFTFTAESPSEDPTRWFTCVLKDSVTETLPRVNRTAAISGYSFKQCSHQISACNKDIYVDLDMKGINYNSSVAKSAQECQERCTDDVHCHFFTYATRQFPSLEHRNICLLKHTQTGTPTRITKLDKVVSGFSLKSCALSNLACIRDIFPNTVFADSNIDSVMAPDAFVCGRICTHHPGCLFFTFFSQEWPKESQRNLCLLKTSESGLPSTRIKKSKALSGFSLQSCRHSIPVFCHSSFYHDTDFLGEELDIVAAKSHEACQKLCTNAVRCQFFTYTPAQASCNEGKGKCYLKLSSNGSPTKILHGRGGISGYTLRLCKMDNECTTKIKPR
T1 sequence (P03951 388-625 limits assumed): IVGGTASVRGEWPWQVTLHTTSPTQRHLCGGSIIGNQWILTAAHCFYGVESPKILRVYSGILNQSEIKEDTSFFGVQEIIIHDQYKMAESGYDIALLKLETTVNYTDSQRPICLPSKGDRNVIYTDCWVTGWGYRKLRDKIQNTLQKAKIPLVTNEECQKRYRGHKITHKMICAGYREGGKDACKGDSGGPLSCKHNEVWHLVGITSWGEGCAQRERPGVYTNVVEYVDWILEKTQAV
Chain of Coagulation factor X (Homo sapiens) (P00742 41-179 limits assumed): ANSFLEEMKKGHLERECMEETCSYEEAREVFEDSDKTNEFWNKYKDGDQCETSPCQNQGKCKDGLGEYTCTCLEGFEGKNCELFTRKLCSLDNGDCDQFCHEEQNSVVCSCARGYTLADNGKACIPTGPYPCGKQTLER
Chain of Coagulation factor X (Homo sapiens) (P00742 235-488 limits assumed): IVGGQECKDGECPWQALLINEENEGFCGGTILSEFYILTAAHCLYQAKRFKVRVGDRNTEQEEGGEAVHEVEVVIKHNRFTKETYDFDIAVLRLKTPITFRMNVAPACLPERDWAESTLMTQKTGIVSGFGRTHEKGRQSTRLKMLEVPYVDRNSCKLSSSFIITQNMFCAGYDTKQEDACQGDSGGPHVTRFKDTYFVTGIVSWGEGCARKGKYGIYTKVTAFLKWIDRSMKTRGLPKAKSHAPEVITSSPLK
Chain of Plasma kallikrein (Homo sapiens) (P03952 20-390 limits assumed): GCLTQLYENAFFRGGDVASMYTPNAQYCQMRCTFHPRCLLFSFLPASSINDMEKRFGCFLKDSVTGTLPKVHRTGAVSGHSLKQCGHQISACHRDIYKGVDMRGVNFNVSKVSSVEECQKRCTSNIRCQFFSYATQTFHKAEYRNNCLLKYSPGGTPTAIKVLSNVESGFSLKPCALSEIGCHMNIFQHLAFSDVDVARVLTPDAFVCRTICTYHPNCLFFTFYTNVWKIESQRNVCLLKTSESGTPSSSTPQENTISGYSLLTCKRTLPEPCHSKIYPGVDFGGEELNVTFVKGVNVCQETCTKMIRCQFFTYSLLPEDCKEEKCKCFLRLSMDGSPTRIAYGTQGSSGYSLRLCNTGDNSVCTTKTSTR
Chain of Plasma kallikrein (Homo sapiens) (P03952 391-638 limits assumed): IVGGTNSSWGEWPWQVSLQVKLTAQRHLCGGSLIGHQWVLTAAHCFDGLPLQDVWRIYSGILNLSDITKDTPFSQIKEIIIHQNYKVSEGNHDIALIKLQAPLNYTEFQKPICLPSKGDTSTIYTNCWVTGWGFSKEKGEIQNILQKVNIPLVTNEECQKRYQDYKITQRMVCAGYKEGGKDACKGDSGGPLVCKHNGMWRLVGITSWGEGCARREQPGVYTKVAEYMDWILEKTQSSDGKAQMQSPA

Turning to `O=c1c2ccccc2nc(-c2ccc(OS(=O)(=O)O)cc2)n1CCCCCn1c(-c2ccc(OS(=O)(=O)O)cc2)nc2ccccc2c1=O`, the inhibition entry (in [1]; in assay [5]; in assay [7]; in assay [11]; in assay [12]; in the assay filed under Bos taurus) was “inactive” throughout. Further, the inhibition entry in assay [13] was “inactive”. In addition, the Selectivity ratio (in the assay filed under Homo sapiens [2]; in the assay listed under Homo sapiens [3]; in the assay listed under Homo sapiens [6]; in the assay filed under Homo sapiens [9]; in assay [10]; in [14]) was > 63 each time. Further, in the assay listed under Homo sapiens [15], the Selectivity ratio was > 63. The inhibition on Coagulation factor XI [4] was 92%. The midpoint of inhibition against Coagulation factor XI [8], the IC50, lay at 49 µM.

In the case of `O=c1c2ccccc2nc(-c2ccc(OS(=O)(=O)O)cc2)n1CCCCCCCn1c(-c2ccc(OS(=O)(=O)O)cc2)nc2ccccc2c1=O`, the inhibition result (in assay [1]; in assay [5]; in [7]; in assay [11]; in [12]; in the assay listed under Bos taurus) was “inactive” throughout. Further, the inhibition result in assay [13] is “inactive”. Besides, the Selectivity ratio (in the assay listed under Homo sapiens [2]; in the assay listed under Homo sapiens [3]; in the assay listed under Homo sapiens [6]; in the assay filed under Homo sapiens [9]; in assay [10]; in [14]) was > 63 throughout. The Selectivity ratio in the assay filed under Homo sapiens [15] is > 63. At Coagulation factor XI [4], the inhibition worked out at 96%. It took 23 µM to reach half-maximal inhibition against Coagulation factor XI [8] (IC50).

For `COc1ccc2nc(-c3ccc(OS(=O)(=O)O)cc3)n(CCCCCCn3c(-c4ccc(OS(=O)(=O)O)cc4)nc4ccc(OC)cc4c3=O)c(=O)c2c1`, the inhibition entry (in assay [1]; in assay [5]; in assay [7]; in [11]; in [12]; in the assay listed under Bos taurus) was “inactive” in each case. Also, the inhibition entry in [13] was “inactive”. Moreover, the Selectivity ratio (in the assay listed under Homo sapiens [2]; in the assay listed under Homo sapiens [3]; in the assay listed under Homo sapiens [6]; in the assay listed under Homo sapiens [9]; in assay [10]; in assay [14]) was > 63 each time. The Selectivity ratio in the assay listed under Homo sapiens [15] is > 63. In addition, at Coagulation factor XI [4], the inhibition is 95%. The IC50 at Coagulation factor XI [8] was determined as 35 µM.

As to `O=c1c2ccccc2nc(-c2ccc(OS(=O)(=O)O)cc2)n1Cc1ccccc1Cn1c(-c2ccc(OS(=O)(=O)O)cc2)nc2ccccc2c1=O`, the inhibition entry (in [1]; in assay [5]; in assay [7]; in assay [11]; in assay [12]; in the assay listed under Bos taurus) was “inactive” throughout. Also, in assay [13], the inhibition entry is “inactive”. In addition, the Selectivity ratio (in the assay listed under Homo sapiens [2]; in the assay listed under Homo sapiens [3]; in the assay listed under Homo sapiens [6]; in the assay listed under Homo sapiens [9]; in [10]; in assay [14]) was > 63 each time. Moreover, the Selectivity ratio in the assay listed under Homo sapiens [15] was > 63. Also, at Coagulation factor XI [4], the inhibition was determined as 87%. The same molecule showed an IC50 against Coagulation factor XI [8] of 57 µM.

Regarding `O=c1c2ccccc2nc(-c2cccc(OS(=O)(=O)O)c2)n1CCOCCn1c(-c2cccc(OS(=O)(=O)O)c2)nc2ccccc2c1=O`, the inhibition entry (in assay [1]; in [5]; in [7]; in assay [11]; in assay [12]; in the assay listed under Bos taurus) was “inactive” each time. In addition, in [13], the inhibition result is “inactive”. The Selectivity ratio (in the assay filed under Homo sapiens [2]; in the assay listed under Homo sapiens [3]; in the assay listed under Homo sapiens [6]; in the assay filed under Homo sapiens [9]; in assay [10]; in [14]) was > 63 throughout. The Selectivity ratio in the assay listed under Homo sapiens [15] was > 63. Besides, the inhibition on Coagulation factor XI [4] was determined as 94%. This molecule also returned an IC50 on Coagulation factor XI [8] of 401 µM.

In the case of `O=c1c2ccccc2nc(-c2ccc(OS(=O)(=O)O)cc2)n1Cc1cccc(Cn2c(-c3ccc(OS(=O)(=O)O)cc3)nc3ccccc3c2=O)c1`, the inhibition result (in [1]; in [5]; in assay [7]; in assay [11]; in [12]; in the assay listed under Bos taurus) was “inactive” in each case. The inhibition result in assay [13] was “inactive”. Besides, the Selectivity ratio (in the assay listed under Homo sapiens [2]; in the assay filed under Homo sapiens [3]; in the assay filed under Homo sapiens [6]; in the assay listed under Homo sapiens [9]; in assay [10]; in [14]) was > 63 throughout. For the same molecule, the Selectivity ratio in the assay listed under Homo sapiens [15] was > 63. In addition, the inhibition against Coagulation factor XI [4] worked out at 96%. Also, at Coagulation factor XI [8], the IC50 worked out at 76 µM.

For the molecule `O=c1c2ccccc2nc(-c2ccc(OS(=O)(=O)O)cc2)n1CCCCCCCCCCn1cc(Cn2c(-c3ccc(OS(=O)(=O)O)cc3)nc3ccccc3c2=O)nn1`, the inhibition entry (in [1]; in assay [5]; in assay [7]; in assay [11]; in assay [12]; in the assay listed under Bos taurus) was “inactive” in each case. Besides, in assay [13], the inhibition entry was “inactive”. Also, the Selectivity ratio (in the assay filed under Homo sapiens [2]; in the assay listed under Homo sapiens [3]; in the assay filed under Homo sapiens [6]; in the assay listed under Homo sapiens [9]; in assay [10]; in assay [14]) was > 63 throughout. The Selectivity ratio in the assay listed under Homo sapiens [15] is > 63. On Coagulation factor XI [4], the inhibition was found to be 112%. Moreover, the IC50 at Coagulation factor XI [8] was 22 µM.

`O=c1c2ccccc2nc(-c2ccc(OS(=O)(=O)O)cc2)n1CCCCCCCCn1cc(Cn2c(-c3ccc(OS(=O)(=O)O)cc3)nc3ccccc3c2=O)nn1`: the inhibition result (in assay [1]; in [5]; in assay [7]; in [11]; in assay [12]; in the assay listed under Bos taurus) was “inactive” in each case. Besides, the inhibition entry in assay [13] was “inactive”. The Selectivity ratio (in the assay filed under Homo sapiens [2]; in the assay listed under Homo sapiens [3]; in the assay listed under Homo sapiens [6]; in the assay listed under Homo sapiens [9]; in [10]; in [14]) was > 63 in each case. Moreover, the Selectivity ratio in the assay filed under Homo sapiens [15] was > 63. For the same molecule, the inhibition against Coagulation factor XI [4] was found to be 100%. On Coagulation factor XI [8], the IC50 stood at 39 µM.

As for `O=c1c2ccccc2nc(-c2ccc(OS(=O)(=O)O)cc2)n1CCCCCCCCCn1cc(Cn2c(-c3ccc(OS(=O)(=O)O)cc3)nc3ccccc3c2=O)nn1`, the inhibition result (in assay [1]; in assay [5]; in assay [7]; in assay [11]; in assay [12]; in the assay listed under Bos taurus) was “inactive” in each case. Moreover, the inhibition result in assay [13] was “inactive”. In addition, the Selectivity ratio (in the assay filed under Homo sapiens [2]; in the assay filed under Homo sapiens [3]; in the assay listed under Homo sapiens [6]; in the assay filed under Homo sapiens [9]; in assay [10]; in assay [14]) was > 63 each time. The Selectivity ratio in the assay filed under Homo sapiens [15] is > 63. Also, the inhibition at Coagulation factor XI [4] is 100%. On Coagulation factor XI [8], this molecule displayed an IC50 of 34 µM.
